Experimental data of several laboratories.
Target: Sodium-dependent serotonin transporter (SLC6A4, Homo sapiens, UniProt P31645)

Compound | effect on | action | technique | notes | quantity | value
CNc1nc2cc(OCCCCN3CCN(c4cccc(Cl)c4Cl)CC3)ccc2s1 | ligand displacement |  | radioligand |  | Ki | 0.45 µM
CC(=O)N1C[C@@H](CCN2CC=C(c3c[nH]c4cc(Cl)ccc34)CC2)c2ccccc21 | ligand displacement |  | radioligand | cell membranes | IC50 | 0.0438 µM
CN[C@@H](C)C(=O)c1ccccc1 | calcium signal | agonist | fluorescence |  | EC50 | 15.3 µM
CC(N)CCc1ccccc1Cl (stereo not shown) | transporter uptake | inhibitor | radiometric |  | Ki | 24 µM
Clc1ccc2c(C3CCN(CCc4c[nH]c5ccccc45)CC3)c[nH]c2c1 | transporter uptake | inhibitor | radiometric |  | Ki | 0.053 µM
CNC(C)(C)C(=O)c1ccccc1 | calcium signal | agonist | fluorescence |  | EC50 | 12.9 µM
C[C@H](N)Cn1ncc2ccc3c(c21)CCCO3 | ligand displacement |  | radioligand |  | Ki | 62.5 µM
C[C@@H](NC(=O)[C@@H](N)Cc1ccc(O)cc1)C(=O)NCC(=O)N[C@@H](Cc1ccccc1)C(=O)N(C)CCC[C@@]1(c2ccc(F)cc2)OCc2cc(C#N)ccc21 | ligand displacement |  | radioligand |  | Ki | 0.28 µM
OC(c1ccc(F)cc1)C(F)(F)CCN1CCC(O)(c2ccc(Cl)cc2)CC1 (racemic) | ligand displacement |  | radioligand |  | Ki | 1.99 µM
CNc1nc(C#Cc2ccc(Br)s2)nc2c1ncn2[C@H]1[C@H](O)[C@H](O)[C@]2(C(=O)OC)C[C@H]12 | ligand displacement |  | radioligand | cell membranes | Ki | > 10 µM
Clc1ccc2c(C3=CCN(CCc4c[nH]c5ccccc45)CC3)c[nH]c2c1 | ligand displacement |  | radioligand | cell membranes | IC50 | 0.0255 µM
CCOC(=O)[C@@]12C[C@@H]1[C@@H](n1cnc3c(NC)nc(C#Cc4ccc(Cl)s4)nc31)[C@H](O)[C@@H]2O | ligand displacement |  | radioligand | cell membranes | Ki | > 10 µM
COc1cc(C(=O)N2CC[C@@H](O)[C@@H](N)C2)cc2nc(-c3cc4ccccc4n3CC3CC3)n(C)c12 | transporter uptake |  |  |  | IC50 | 50.1 µM
